From ChEMBL document CHEMBL1151733, “Pirinixic acid derivatives as novel dual inhibitors of microsomal prostaglandin E2 synthase-1 and 5-lipoxygenase” (J Med Chem, 2008) come the findings set out here.

Active and inactive are the calls of the source. The calls are words filed in the database; no cut-off is given here. Where only a bound is given, the exact number is not on record here.

The target of one assay is T1, Prostaglandin E synthase (Homo sapiens, UniProt O14684).
T1 sequence (O14684 whole entry): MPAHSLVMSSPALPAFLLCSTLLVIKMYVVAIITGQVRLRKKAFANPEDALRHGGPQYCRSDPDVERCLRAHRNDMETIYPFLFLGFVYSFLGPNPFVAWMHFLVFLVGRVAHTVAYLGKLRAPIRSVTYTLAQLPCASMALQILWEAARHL
The assay can be described thus: Inhibition of PGES1 in human A549 cell microsome assessed as PGE2 formation by cell-free assay. The procedure, abridged:
(§1)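 Microsomes from A549 cells grown with IL-1β (1 ng/mL, 72 h), diluted in 0.1 M potassium phosphate pH 7.4 with 2.5 mM glutathione. Compound or DMSO added 15 min before PGH₂ (20 µM final). Reaction ran 1 min at 4 °C and was stopped with FeCl₂/citric acid. PGE₂ isolated by C18 SPE, then RP-HPLC with UV at 195 nm against 11β-PGE₂ internal standard.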

Assay [1] has as its target T2, Prostaglandin G/H synthase 1 (Ovis aries, UniProt P05979).
T2 sequence (P05979 whole entry): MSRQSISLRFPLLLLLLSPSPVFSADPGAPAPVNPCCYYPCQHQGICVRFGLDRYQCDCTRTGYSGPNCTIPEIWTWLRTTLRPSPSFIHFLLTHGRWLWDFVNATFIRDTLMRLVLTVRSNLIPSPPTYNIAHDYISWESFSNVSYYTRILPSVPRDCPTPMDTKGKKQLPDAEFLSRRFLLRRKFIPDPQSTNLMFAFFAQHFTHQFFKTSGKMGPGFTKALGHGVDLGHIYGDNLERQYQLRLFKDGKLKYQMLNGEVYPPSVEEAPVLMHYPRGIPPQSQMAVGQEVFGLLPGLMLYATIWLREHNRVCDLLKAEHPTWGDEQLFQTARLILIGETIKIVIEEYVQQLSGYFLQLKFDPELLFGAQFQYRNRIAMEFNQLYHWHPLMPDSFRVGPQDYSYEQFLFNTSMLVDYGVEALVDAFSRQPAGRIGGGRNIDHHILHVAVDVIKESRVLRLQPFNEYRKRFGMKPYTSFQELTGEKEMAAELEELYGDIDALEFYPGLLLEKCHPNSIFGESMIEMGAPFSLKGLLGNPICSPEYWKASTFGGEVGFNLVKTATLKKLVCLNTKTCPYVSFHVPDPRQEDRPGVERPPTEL
The assay can be described thus: Inhibition of ovine COX1. The procedure, abridged:
(§2)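 Ovine COX-1 (50 units) or human recombinant COX-2 (20 units) in 100 mM Tris pH 8 with 5 mM glutathione, 5 µM hemoglobin and 100 µM EDTA. Compound preincubation 5 min at 4 °C, then prewarming 60 s at 37 °C. AA added at 5 µM for COX-1 or 2 µM for COX-2, reacted 5 min at 37 °C. 12-HHT extracted and quantified by HPLC. Mean ± SE, n = 3.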

In assay [2] the target is T3, Prostaglandin G/H synthase 2 (Homo sapiens, UniProt P35354).
T3 sequence (P35354 whole entry): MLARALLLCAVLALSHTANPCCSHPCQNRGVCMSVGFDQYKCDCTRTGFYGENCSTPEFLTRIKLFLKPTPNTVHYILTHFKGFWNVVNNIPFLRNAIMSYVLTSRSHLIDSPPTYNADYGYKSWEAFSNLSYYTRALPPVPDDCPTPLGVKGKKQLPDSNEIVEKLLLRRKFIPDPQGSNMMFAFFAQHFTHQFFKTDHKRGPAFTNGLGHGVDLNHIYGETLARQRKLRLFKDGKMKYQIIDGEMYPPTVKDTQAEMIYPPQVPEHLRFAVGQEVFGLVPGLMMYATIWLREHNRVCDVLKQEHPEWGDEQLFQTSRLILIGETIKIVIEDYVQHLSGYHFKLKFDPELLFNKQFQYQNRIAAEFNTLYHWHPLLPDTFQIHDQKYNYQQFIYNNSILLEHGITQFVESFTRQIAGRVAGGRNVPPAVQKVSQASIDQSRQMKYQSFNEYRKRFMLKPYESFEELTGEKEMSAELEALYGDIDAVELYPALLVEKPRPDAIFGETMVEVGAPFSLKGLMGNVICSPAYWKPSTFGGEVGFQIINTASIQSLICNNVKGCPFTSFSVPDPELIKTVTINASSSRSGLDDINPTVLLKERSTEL
The assay can be described thus: Inhibition of human recombinant COX2. The procedure, abridged:
as §2

In assay [3] the target is T4, Polyunsaturated fatty acid 5-lipoxygenase (Homo sapiens, UniProt P09917).
T4 sequence (P09917 whole entry): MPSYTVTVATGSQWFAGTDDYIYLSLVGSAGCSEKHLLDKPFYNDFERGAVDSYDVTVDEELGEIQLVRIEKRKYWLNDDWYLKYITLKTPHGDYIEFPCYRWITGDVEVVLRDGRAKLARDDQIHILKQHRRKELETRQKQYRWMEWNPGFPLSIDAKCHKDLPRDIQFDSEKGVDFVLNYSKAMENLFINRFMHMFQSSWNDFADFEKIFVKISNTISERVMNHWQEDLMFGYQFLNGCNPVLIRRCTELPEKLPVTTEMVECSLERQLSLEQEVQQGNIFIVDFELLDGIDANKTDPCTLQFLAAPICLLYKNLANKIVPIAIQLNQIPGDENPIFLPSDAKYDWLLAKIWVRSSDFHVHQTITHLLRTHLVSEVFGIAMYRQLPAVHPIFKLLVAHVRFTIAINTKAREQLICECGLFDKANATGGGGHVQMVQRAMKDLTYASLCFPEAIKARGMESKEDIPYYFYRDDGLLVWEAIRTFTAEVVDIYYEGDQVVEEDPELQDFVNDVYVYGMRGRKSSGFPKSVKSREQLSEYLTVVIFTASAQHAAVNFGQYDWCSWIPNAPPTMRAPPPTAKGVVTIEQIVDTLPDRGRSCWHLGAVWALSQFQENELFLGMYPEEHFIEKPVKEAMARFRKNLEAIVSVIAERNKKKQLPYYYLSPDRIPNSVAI
Kind of assay: Inhibition of 5-LO in PMNL cells. It counts as cell-based. The procedure, abridged: (§3)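 Freshly isolated human PMNL from leukocyte concentrates of healthy donors, 5 × 10⁶ cells/mL in PBS pH 7.4 with 1 mg/mL glucose and 1 mM CaCl₂. Preincubated with compound 15 min at RT, then stimulated with 2.5 µM A23187 plus 20 µM AA for 10 min at 37 °C. Stopped with methanol; LTB₄, its all-trans isomers and 5-H(P)ETE quantified by HPLC with PGB₁ internal standard.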

For assay [4], the target named is T5, Prostaglandin G/H synthase 1 (Ovis aries) (UniProt P05979).
T5 sequence (whole entry): T2 sequence (P05979 whole entry)
Kind of assay: Inhibition of ovine COX1 assessed as remaining activity at 10 uM relative to control. A digest of the protocol: as §2

Assay [5] concerns the target T4, Polyunsaturated fatty acid 5-lipoxygenase. Kind of assay: Inhibition of human recombinant 5-LO expressed in Escherichia coli by cell-free assay. The procedure, abridged:
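Human 5-LO expressed in E. coli MV1190 (pT3-5LO) at 27 °C, partially purified from the 100000g lysate supernatant. Held in PBS pH 7.4 with 1 mM EDTA and 1 mM ATP with compound for 10 min at 4 °C, warmed 30 s at 37 °C, then started with 2 mM CaCl₂ plus 20 µM AA. After 10 min at 37 °C, stopped with cold methanol; products measured by HPLC.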

The target of assay [6] is T6, Prostaglandin E synthase (Homo sapiens) (UniProt O14684).
T6 sequence (whole entry): T1 sequence (O14684 whole entry)
Kind of assay: Inhibition of PGES1 in human A549 cell microsome assessed as PGE2 formation at 10 uM by cell-free assay relative to control. On the set-up: scale not given: the % may be the effect or the level left. The procedure, abridged:
as §1

The target in assay [7] is T7, Prostaglandin G/H synthase 2 (Homo sapiens) (UniProt P35354).
T7 sequence (whole entry): T3 sequence (P35354 whole entry)
Kind of assay: Inhibition of human recombinant COX2 assessed as remaining activity at 10 uM relative to control. The procedure, abridged:
as §2

Assay [8] addresses T8, Polyunsaturated fatty acid 5-lipoxygenase (Homo sapiens) (UniProt P09917).
T8 sequence (whole entry): T4 sequence (P09917 whole entry)
The assay can be described thus: Inhibition of 5-LO in human PMNL cells at 10 uM relative to control. It counts as cell-based. The arrangement: scale not given: the % may be the effect or the level left. The procedure, abridged:
as §3

The target in assay [9] is T6, Prostaglandin E synthase (Homo sapiens). Kind of assay: Inhibition of mPGES1 in human A549 cells assessed as inhibition of IL-1-beta-induced PGE2 formation at 10 uM by cell-intact assay. Format: cell-based. A digest of the protocol: (§4)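 A549 cells stimulated with IL-1β for 72 h; 2 × 10⁶ cells in 0.5 mL PBS with 1 mM CaCl₂, preincubated with compound 10 min at 37 °C. Stimulated with 2.5 µM A23187, 1 µM AA and [³H]AA (18.4 kBq) for 15 min at 37 °C. Supernatant acidified; [³H]PGE₂ separated by SPE/RP-HPLC and counted by scintillation. Vehicle 0.1% DMSO; mean ± SE, n = 3.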

The target is the same in assay [10]. Kind of assay: Inhibition of mPGES1 in human A549 cells assessed as inhibition of IL-1-beta-induced PGE2 formation at 5 uM by cell-intact assay. Format: cell-based. A digest of the protocol:
as §4

The target is the same in assay [11]. The conditions noted are these: A549, 33 uM.

As to `CCCCCCC(Sc1nc(Cl)cc(Nc2cc(C)c(-c3ccccc3)cc2OC)n1)C(=O)O` (stereo unspecified), the IC50 – broadly, the concentration needed to halve the response being measured – on Prostaglandin E synthase is 2.1 µM; in [1], > 10 µM; in assay [2] it was > 10 µM; in [3] it was 0.5 µM; in [5], 2 µM. Further, the Activity was 71.2% in [4], 24.9% in [6], 53.7% in assay [7] and 3.1% in [8].

As for `CCCCCCC(Sc1nc(Cl)cc(Nc2ccc3ncccc3c2)n1)C(=O)OCC` (stereo unspecified), the IC50 is 5.6 µM at Prostaglandin E synthase, > 10 µM in assay [1] and > 10 µM in assay [2]. Besides, the figures for the Activity in assay [4], in [6] and in assay [7] were 69.5%, 39.1% and 61.7%, respectively.

Turning to `COc1ccc2c(c1)c(CC(=O)O)c(C)n2C(=O)c1ccc(Cl)cc1`, the Activity in assay [4] came to 19%. The result in assay [9] was Active.

With `Cc1ccc(-c2cc(C(F)(F)F)nn2-c2ccc(S(N)(=O)=O)cc2)cc1`, the result in assay [10] was Active.

With `CCCCCCC(Sc1nc(Cl)cc(Nc2ccc(-c3ccc(C#N)cc3)cc2)n1)C(=O)O` (stereo unspecified), the 50% inhibitory concentration (IC50) is > 10 µM in assay [1], > 10 µM in assay [2], 0.4 µM in assay [3] and 1.5 µM in [5]. In addition, the Activity worked out at 66% in assay [4], 26.1% in assay [6], 61.2% in assay [7] and 2.7% in assay [8].

For `CC(C)c1ccc2c(c1)c(SC(C)(C)C)c(CC(C)(C)C(=O)O)n2Cc1ccc(Cl)cc1`, the results for the IC50 in assay [1], in [2] and in [3] were > 10 µM, > 10 µM and 0.09 µM, respectively. The inhibition (as a rule, the drop in the measured response relative to a control, in per cent) in assay [11] amounted to 63%. Further, the Activity in [6] was 26%. Moreover, the outcome in [8] was inactive.

Turning to `CCCCCCC(Sc1nc(Cl)cc(Nc2ccc(-c3ccccc3)cc2)n1)C(=O)O` (stereo unspecified), the IC50 was 1.6 µM at Prostaglandin E synthase; > 10 µM in assay [1]; > 10 µM in assay [2]; 0.7 µM in [3]; 1.5 µM in assay [5]. Besides, the Activity in assay [4] came out at 52.3%; in assay [6], 21.7%; in assay [7] it was 57.1%; in assay [8], 4.1%.
